The text below walks through data of ChEMBL document CHEMBL1629640, “Antimicrobial activities of jadomycin B and structurally related analogues” (2009).

Test [1] has as its system Staphylococcus aureus. Briefly: Antimicrobial activity against Staphylococcus aureus C622 by broth microdilution method. Type of test: functional. The essentials:
(§1)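 Preliminary MIC screen by twofold serial broth microdilution in Mueller-Hinton broth, 0.5% DMSO final, with a DMSO-only control. Overnight mid-log cultures were diluted 100-fold, grown 4 h, then diluted 10−6 and added to wells. Plates were incubated overnight and growth read visually. Inhibition was defined as growth ≤ half of control. Three replicates per strain.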
For orientation: Dilution methods test growth across graded concentrations, often in twofold steps.

Test [2] relates to Staphylococcus aureus. Briefly: Antimicrobial activity against methicillin-resistant Staphylococcus aureus C623 by broth microdilution method. The format is functional. The essentials: as §1
Test [3] concerns Staphylococcus aureus. Briefly: Antimicrobial activity against Staphylococcus aureus 305 by broth microdilution method. The format is functional. The essentials:
as §1

Test [4] deals with Staphylococcus aureus. In words: Antimicrobial activity against Staphylococcus aureus Becker CP8 by broth microdilution method. The format is functional. The essentials: as §1
The subject of test [5] is Staphylococcus epidermidis. In words: Antimicrobial activity against Staphylococcus epidermidis C960 by broth microdilution method. The format is functional. The essentials:
(§2)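 Preliminary screen by broth microdilution. Jadomycins dissolved in 100% DMSO and diluted to a 2.56 mg ml−1 working stock in 5% DMSO. First well held 0.5% DMSO final, followed by twofold serial dilutions in broth. A DMSO-only control was included. Strains were grown in Mueller-Hinton broth to mid-log, diluted 100-fold, incubated 4 h, then diluted 10−6. Plates were incubated overnight and growth was read visually. MIC defined as growth ≤ half of control. Three replicates.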

The subject of test [6] is Staphylococcus epidermidis. Briefly: Antimicrobial activity against Staphylococcus epidermidis isolate C621 by broth microdilution method. Type of test: functional. The essentials:
as §2

For test [7], the system named is Pseudomonas aeruginosa. Briefly: Antimicrobial activity against Pseudomonas aeruginosa H187 by broth microdilution method. The format is functional. Put shortly:
as §2

Test [8] deals with Pseudomonas aeruginosa. Briefly: Antimicrobial activity against Pseudomonas aeruginosa H188 by broth microdilution method. Type of test: functional. The essentials: as §2
Another test relates to Enterococcus faecalis. Briefly: Antimicrobial activity against Enterococcus faecalis C625 by broth microdilution method. The format is functional. The essentials: as §2
Another test deals with Bacillus subtilis. In words: Antimicrobial activity against Bacillus subtilis C971 by broth microdilution method. The format is functional. Put shortly: as §2
Test [9] deals with Staphylococcus aureus. Briefly: Antimicrobial activity against methicillin-resistant Staphylococcus aureus C623 by CLSI method. Type of test: functional. The essentials: (§3)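 MIC by CLSI broth microdilution in cation-adjusted Mueller-Hinton broth at 5 × 10^5 CFU ml−1 final (5 × 10^4 CFU/well).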
Test [10] deals with Staphylococcus aureus. In words: Antimicrobial activity against Staphylococcus aureus 305 by CLSI method. Type of test: functional. Put shortly: as §3
For test [11], the system named is Staphylococcus epidermidis. Briefly: Antimicrobial activity against Staphylococcus epidermidis C960 by CLSI method. The format is functional.
Test [12] has as its system Staphylococcus aureus. In words: Antimicrobial activity against Staphylococcus aureus ATCC 55804 by broth microdilution method.

The structures appear in SMILES notation. ≈ marks a conversion by molar mass, not a printed value. Some results are limits rather than exact numbers.

By MIC is commonly meant the smallest concentration in the dilution series that meets the test's criterion for growth inhibition. Read a low MIC as greater potency. Regarding `Cc1cc(O)c2c(c1)[C@@H]1OC(=O)[C@@H]([C@H](C)O)N1C1=C2C(=O)c2cccc(O[C@H]3C[C@@H](O)[C@@H](O)[C@H](C)O3)c2C1=O` [JADOMYCIN DT], the minimal inhibitory concentration (MIC) against Staphylococcus aureus [1] is 16 µg/mL (≈ 29.8 µM); with Staphylococcus aureus [2] it was 16 µg/mL (≈ 29.8 µM); against Staphylococcus aureus [3], 32 µg/mL (≈ 59.5 µM); in the test on Staphylococcus aureus [4], 32 µg/mL (≈ 59.5 µM); in [5] it was 2 µg/mL (≈ 3.72 µM); in test [6] it was 8 µg/mL (≈ 14.9 µM). Further, the MIC against Pseudomonas aeruginosa [7] is above 128 µg/mL; in the test on Pseudomonas aeruginosa [8] it was above 128 µg/mL; with Enterococcus faecalis it was above 128 µg/mL; against Bacillus subtilis, 64 µg/mL (≈ 119 µM); with Staphylococcus aureus [9] it was 32 µg/mL (≈ 59.5 µM); in the test with Staphylococcus aureus [10], 32 µg/mL (≈ 59.5 µM). In addition, the minimum inhibitory concentration (MIC) in [11] stood at 4 µg/mL (≈ 7.44 µM); against Staphylococcus aureus [12], 64 µg/mL (≈ 119 µM).

`Cc1cc(O)c2c(c1)[C@@H]1NC(=O)C[C@@H](C(=O)O)N1C1=C2C(=O)c2cccc(O[C@H]3C[C@@H](O)[C@@H](O)[C@H](C)O3)c2C1=O` [JADOMYCIN N]: the minimum inhibitory concentration (MIC) against Staphylococcus aureus [1] was 32 µg/mL (≈ 58.1 µM); in the test on Staphylococcus aureus [2] it was 16 µg/mL (≈ 29.1 µM); against Staphylococcus aureus [3] it was 8 µg/mL (≈ 14.5 µM); in the test on Staphylococcus aureus [4], 16 µg/mL (≈ 29.1 µM); in test [5], below 1 µg/mL; in test [6], 8 µg/mL (≈ 14.5 µM). Also, the minimum inhibitory concentration (MIC) against Pseudomonas aeruginosa [7] was above 128 µg/mL; in the test with Pseudomonas aeruginosa [8], above 128 µg/mL; in the test with Enterococcus faecalis it was above 128 µg/mL; in the test on Bacillus subtilis, 32 µg/mL (≈ 58.1 µM); in the test with Staphylococcus aureus [9], 128 µg/mL (≈ 233 µM); against Staphylococcus aureus [10] it was above 128 µg/mL. The figures for the minimal inhibitory concentration (MIC) (in [11]; with Staphylococcus aureus [12]) were 16 µg/mL (≈ 29.1 µM) and 32 µg/mL (≈ 58.1 µM), respectively.

As to `Cc1cc(O)c2c(c1)[C@@H]1OC(=O)[C@H]([C@H](C)O)N1C1=C2C(=O)c2cccc(O[C@H]3C[C@@H](O)[C@@H](O)[C@H](C)O3)c2C1=O` [JADOMYCIN T], the minimal inhibitory concentration (MIC) against Staphylococcus aureus [1] is 8 µg/mL (≈ 14.9 µM); in the test on Staphylococcus aureus [2] it was 8 µg/mL (≈ 14.9 µM); against Staphylococcus aureus [3] it was 4 µg/mL (≈ 7.44 µM); in the test with Staphylococcus aureus [4] it was 4 µg/mL (≈ 7.44 µM); in [5], below 1 µg/mL; in test [6], 2 µg/mL (≈ 3.72 µM). Besides, the minimum inhibitory concentration (MIC) was above 128 µg/mL against Pseudomonas aeruginosa [7]; above 128 µg/mL in the test with Pseudomonas aeruginosa [8]; above 128 µg/mL in the test with Enterococcus faecalis; 8 µg/mL (≈ 14.9 µM) against Bacillus subtilis; 32 µg/mL (≈ 59.5 µM) with Staphylococcus aureus [9]; 64 µg/mL (≈ 119 µM) in the test on Staphylococcus aureus [10]. Besides, the figures for the MIC (in test [11]; in the test on Staphylococcus aureus [12]) were 1 µg/mL (≈ 1.86 µM) and 16 µg/mL (≈ 29.8 µM), respectively.

`Cc1cc(O)c2c(c1)[C@@H]1OC(=O)[C@H](CC(C)C)N1C1=C2C(=O)c2cccc(O[C@H]3C[C@@H](O)[C@@H](O)[C@H](C)O3)c2C1=O` [JADOMYCIN L]: the MIC is below 1 µg/mL with Staphylococcus aureus [1]; below 1 µg/mL against Staphylococcus aureus [2]; 8 µg/mL (≈ 14.6 µM) with Staphylococcus aureus [3]; 8 µg/mL (≈ 14.6 µM) against Staphylococcus aureus [4]; below 1 µg/mL in test [5]; 4 µg/mL (≈ 7.28 µM) in [6]. In addition, the MIC was above 128 µg/mL in the test with Pseudomonas aeruginosa [7]; above 128 µg/mL in the test with Pseudomonas aeruginosa [8]; above 128 µg/mL in the test with Enterococcus faecalis; 16 µg/mL (≈ 29.1 µM) in the test with Bacillus subtilis; 8 µg/mL (≈ 14.6 µM) in the test with Staphylococcus aureus [9]; 8 µg/mL (≈ 14.6 µM) with Staphylococcus aureus [10]. Further, the MIC in test [11] is 0.5 µg/mL (≈ 0.91 µM); with Staphylococcus aureus [12], 16 µg/mL (≈ 29.1 µM).

With `Cc1cc(O)c2c(c1)[C@@H]1OC(=O)[C@@H](CO)N1C1=C2C(=O)c2cccc(O[C@H]3C[C@@H](O)[C@@H](O)[C@H](C)O3)c2C1=O` [JADOMYCIN DS], the MIC against Staphylococcus aureus [1] turned out to be 8 µg/mL (≈ 15.3 µM); in the test with Staphylococcus aureus [2], 8 µg/mL (≈ 15.3 µM); with Staphylococcus aureus [3], 4 µg/mL (≈ 7.64 µM); against Staphylococcus aureus [4], 8 µg/mL (≈ 15.3 µM); in test [5] it was 1 µg/mL (≈ 1.91 µM); in test [6] it was 4 µg/mL (≈ 7.64 µM). Also, the minimum inhibitory concentration (MIC) with Pseudomonas aeruginosa [7] was above 128 µg/mL; in the test on Pseudomonas aeruginosa [8], above 128 µg/mL; in the test on Enterococcus faecalis it was above 128 µg/mL; with Bacillus subtilis, 16 µg/mL (≈ 30.6 µM); in the test with Staphylococcus aureus [9], 16 µg/mL (≈ 30.6 µM); against Staphylococcus aureus [10] it was 32 µg/mL (≈ 61.1 µM). For the same compound, the values for the minimum inhibitory concentration (MIC) (in test [11]; with Staphylococcus aureus [12]) were 2 µg/mL (≈ 3.82 µM) and 16 µg/mL (≈ 30.6 µM), respectively.

In the case of `Cc1cc(O)c2c(c1)[C@@H]1OC(=O)[C@H](Cc3ccccc3)N1C1=C2C(=O)c2cccc(O[C@H]3C[C@@H](O)[C@@H](O)[C@H](C)O3)c2C1=O` [JADOMYCIN F], the minimal inhibitory concentration (MIC) was 1 µg/mL (≈ 1.71 µM) against Staphylococcus aureus [1]; 1 µg/mL (≈ 1.71 µM) with Staphylococcus aureus [2]; 4 µg/mL (≈ 6.85 µM) in the test with Staphylococcus aureus [3]; 8 µg/mL (≈ 13.7 µM) against Staphylococcus aureus [4]; below 1 µg/mL in test [5]; 2 µg/mL (≈ 3.43 µM) in [6]. In addition, the MIC was above 128 µg/mL against Pseudomonas aeruginosa [7]; above 128 µg/mL against Pseudomonas aeruginosa [8]; above 128 µg/mL in the test on Enterococcus faecalis; 16 µg/mL (≈ 27.4 µM) against Bacillus subtilis; 8 µg/mL (≈ 13.7 µM) in the test with Staphylococcus aureus [9]; 4 µg/mL (≈ 6.85 µM) in the test with Staphylococcus aureus [10]. For the same compound, the MIC in test [11] was 0.5 µg/mL (≈ 0.857 µM); against Staphylococcus aureus [12], 16 µg/mL (≈ 27.4 µM).
